According to ChEMBL document CHEMBL3779810, “Potent, Selective, and Orally Bioavailable Inhibitors of VPS34 Provide Chemical Tools to Modulate Autophagy in Vivo” (ACS Med Chem Lett, 2016):
Blank lines part the entries; values can stand above or below the molecule they belong to. Active and inactive are the calls of the source. No cut-off for these calls is given here.

What was measured:
[1] = Intrinsic clearance in mouse liver microsomes by LC-MS/MS analysis; type: ADME; details: read-out: CLH
[2] = target: T1, Phosphatidylinositol 3-kinase catalytic subunit type 3 (Homo sapiens, UniProt Q8NEB9); experiment: Inhibition of VPS34 in human DLD1 cells assessed as prevention of NCOA4 protein degradation at 1 to 10 uM incubated for 24 hrs by Western blot analysis; type: cell-based; details: DLD-1
T1 sequence (Q8NEB9 whole entry): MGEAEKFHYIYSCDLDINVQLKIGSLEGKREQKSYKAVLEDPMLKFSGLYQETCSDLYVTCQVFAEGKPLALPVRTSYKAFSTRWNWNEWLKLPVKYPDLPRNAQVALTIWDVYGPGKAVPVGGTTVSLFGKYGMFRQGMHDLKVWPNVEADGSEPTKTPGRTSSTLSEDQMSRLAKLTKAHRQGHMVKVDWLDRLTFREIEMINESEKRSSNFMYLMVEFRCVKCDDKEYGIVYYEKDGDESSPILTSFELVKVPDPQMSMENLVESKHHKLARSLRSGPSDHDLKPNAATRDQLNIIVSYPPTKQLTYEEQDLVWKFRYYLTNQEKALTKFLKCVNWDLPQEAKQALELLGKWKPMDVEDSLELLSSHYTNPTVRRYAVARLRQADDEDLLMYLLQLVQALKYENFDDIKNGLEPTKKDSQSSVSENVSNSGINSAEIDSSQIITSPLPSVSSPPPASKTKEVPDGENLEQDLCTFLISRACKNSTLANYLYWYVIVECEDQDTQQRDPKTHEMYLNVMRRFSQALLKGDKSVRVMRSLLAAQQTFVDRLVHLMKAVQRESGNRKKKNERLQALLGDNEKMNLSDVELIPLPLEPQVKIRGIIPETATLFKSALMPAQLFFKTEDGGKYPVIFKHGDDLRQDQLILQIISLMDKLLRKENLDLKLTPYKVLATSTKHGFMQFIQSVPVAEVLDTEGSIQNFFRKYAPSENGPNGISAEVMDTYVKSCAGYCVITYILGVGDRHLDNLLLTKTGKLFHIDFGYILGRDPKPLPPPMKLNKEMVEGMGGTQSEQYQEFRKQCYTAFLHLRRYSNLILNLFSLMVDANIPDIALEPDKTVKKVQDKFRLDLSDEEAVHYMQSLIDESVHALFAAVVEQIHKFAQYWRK

[3] = target: T1, Phosphatidylinositol 3-kinase catalytic subunit type 3; experiment: Inhibition of VPS34 in human DLD1 cells assessed as prevention of p62 degradation at 1 to 10 uM incubated for 24 hrs by Western blot analysis; type: cell-based; details: DLD-1
[4] = target: T1, Phosphatidylinositol 3-kinase catalytic subunit type 3; experiment: Inhibition of VPS34 in human DLD1 cells assessed as prevention of NBR1 protein degradation at 1 to 10 uM incubated for 24 hrs by Western blot analysis; type: cell-based; details: DLD-1
[5] = target: T1, Phosphatidylinositol 3-kinase catalytic subunit type 3; experiment: Inhibition of VPS34 in human DLD1 cells assessed as prevention of NDP52 protein degradation at 1 to 10 uM incubated for 24 hrs by Western blot analysis; type: cell-based; details: DLD-1
[6] = target: T1, Phosphatidylinositol 3-kinase catalytic subunit type 3; experiment: Inhibition of VPS34 in human DLD1 cells assessed as prevention of FTH1 protein degradation at 1 to 10 uM incubated for 24 hrs by Western blot analysis; type: cell-based; details: DLD-1
[7] = target: T2, Phosphatidylinositol 4,5-bisphosphate 3-kinase catalytic subunit delta isoform (Homo sapiens, UniProt O00329); experiment: Inhibition of PI3Kdelta (unknown origin)
T2 sequence (O00329 whole entry): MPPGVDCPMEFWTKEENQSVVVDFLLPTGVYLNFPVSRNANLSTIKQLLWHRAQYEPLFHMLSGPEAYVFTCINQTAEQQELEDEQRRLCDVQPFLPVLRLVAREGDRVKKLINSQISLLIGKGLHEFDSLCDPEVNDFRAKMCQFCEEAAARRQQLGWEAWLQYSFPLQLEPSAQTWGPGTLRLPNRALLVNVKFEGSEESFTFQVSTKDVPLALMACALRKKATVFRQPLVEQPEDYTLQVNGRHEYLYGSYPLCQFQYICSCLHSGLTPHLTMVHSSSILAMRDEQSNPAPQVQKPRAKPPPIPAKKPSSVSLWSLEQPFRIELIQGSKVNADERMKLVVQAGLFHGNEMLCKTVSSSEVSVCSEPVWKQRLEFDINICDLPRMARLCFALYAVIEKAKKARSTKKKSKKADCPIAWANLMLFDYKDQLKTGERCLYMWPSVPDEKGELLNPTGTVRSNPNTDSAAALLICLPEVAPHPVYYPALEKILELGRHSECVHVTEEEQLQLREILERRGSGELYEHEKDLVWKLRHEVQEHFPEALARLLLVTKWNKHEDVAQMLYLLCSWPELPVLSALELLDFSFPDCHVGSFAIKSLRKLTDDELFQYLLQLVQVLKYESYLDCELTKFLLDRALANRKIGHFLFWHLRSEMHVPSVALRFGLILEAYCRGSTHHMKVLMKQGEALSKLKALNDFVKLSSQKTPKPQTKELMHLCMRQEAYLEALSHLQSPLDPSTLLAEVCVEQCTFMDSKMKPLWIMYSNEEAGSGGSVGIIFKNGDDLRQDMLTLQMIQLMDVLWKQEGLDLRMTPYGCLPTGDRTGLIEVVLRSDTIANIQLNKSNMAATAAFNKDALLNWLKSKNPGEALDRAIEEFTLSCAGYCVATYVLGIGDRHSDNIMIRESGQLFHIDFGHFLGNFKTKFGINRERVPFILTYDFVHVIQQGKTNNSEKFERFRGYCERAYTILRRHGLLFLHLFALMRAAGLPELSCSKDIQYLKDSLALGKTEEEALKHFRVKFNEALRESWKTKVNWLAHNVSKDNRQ

[8] = target: T1, Phosphatidylinositol 3-kinase catalytic subunit type 3; experiment: Inhibition of recombinant human VPS34 using L-alpha-phosphatidylinositol as substrate incubated for 10 mins by luminescence based ATP detection assay
How it was run: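 VPS34 biochemical IC50 was measured with a luminescence-based ATP detection read-out.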

[9] = target: T1, Phosphatidylinositol 3-kinase catalytic subunit type 3; experiment: Inhibition of VPS34 in human U2OS cells incubated for 2 hrs by GFP-FYVE reporter gene assay; type: cell-based
[10] = target: Phosphatidylinositol 4,5-bisphosphate 3-kinase catalytic subunit alpha isoform (Homo sapiens, UniProt P42336); experiment: Inhibition of PI3Kalpha (unknown origin)
Phosphatidylinositol 4,5-bisphosphate 3-kinase catalytic subunit alpha isoform, sequence (P42336 whole entry, canonical isoform): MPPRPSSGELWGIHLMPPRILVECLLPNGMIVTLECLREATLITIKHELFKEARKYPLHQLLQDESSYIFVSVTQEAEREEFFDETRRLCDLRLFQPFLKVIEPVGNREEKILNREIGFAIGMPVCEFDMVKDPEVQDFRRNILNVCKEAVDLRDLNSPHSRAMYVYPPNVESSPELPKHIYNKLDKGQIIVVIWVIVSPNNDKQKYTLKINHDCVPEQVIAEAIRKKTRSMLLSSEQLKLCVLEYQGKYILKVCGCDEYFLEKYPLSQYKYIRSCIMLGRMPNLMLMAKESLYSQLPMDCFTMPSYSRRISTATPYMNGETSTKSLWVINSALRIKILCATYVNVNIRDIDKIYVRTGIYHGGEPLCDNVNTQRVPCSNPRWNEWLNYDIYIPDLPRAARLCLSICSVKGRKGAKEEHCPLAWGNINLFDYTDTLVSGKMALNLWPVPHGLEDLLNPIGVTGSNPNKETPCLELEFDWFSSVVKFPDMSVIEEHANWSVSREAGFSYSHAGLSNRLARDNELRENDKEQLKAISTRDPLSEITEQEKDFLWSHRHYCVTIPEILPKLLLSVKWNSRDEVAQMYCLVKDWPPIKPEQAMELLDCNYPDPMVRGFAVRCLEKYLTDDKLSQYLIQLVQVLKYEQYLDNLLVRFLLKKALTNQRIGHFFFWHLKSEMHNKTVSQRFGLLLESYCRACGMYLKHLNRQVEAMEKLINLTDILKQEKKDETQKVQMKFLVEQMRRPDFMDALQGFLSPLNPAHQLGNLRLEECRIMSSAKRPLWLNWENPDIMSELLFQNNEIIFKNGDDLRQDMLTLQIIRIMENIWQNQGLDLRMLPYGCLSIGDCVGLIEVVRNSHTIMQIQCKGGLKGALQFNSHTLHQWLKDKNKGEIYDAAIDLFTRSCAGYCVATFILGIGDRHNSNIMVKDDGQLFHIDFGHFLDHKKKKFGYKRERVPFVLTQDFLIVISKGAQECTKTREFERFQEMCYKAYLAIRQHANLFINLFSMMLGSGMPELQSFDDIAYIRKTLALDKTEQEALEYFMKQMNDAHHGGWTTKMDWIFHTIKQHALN

[11] = target: Phosphatidylinositol 4,5-bisphosphate 3-kinase catalytic subunit beta isoform (Homo sapiens, UniProt P42338); experiment: Inhibition of PI3Kbeta (unknown origin)
Phosphatidylinositol 4,5-bisphosphate 3-kinase catalytic subunit beta isoform, sequence (P42338 whole entry, canonical isoform): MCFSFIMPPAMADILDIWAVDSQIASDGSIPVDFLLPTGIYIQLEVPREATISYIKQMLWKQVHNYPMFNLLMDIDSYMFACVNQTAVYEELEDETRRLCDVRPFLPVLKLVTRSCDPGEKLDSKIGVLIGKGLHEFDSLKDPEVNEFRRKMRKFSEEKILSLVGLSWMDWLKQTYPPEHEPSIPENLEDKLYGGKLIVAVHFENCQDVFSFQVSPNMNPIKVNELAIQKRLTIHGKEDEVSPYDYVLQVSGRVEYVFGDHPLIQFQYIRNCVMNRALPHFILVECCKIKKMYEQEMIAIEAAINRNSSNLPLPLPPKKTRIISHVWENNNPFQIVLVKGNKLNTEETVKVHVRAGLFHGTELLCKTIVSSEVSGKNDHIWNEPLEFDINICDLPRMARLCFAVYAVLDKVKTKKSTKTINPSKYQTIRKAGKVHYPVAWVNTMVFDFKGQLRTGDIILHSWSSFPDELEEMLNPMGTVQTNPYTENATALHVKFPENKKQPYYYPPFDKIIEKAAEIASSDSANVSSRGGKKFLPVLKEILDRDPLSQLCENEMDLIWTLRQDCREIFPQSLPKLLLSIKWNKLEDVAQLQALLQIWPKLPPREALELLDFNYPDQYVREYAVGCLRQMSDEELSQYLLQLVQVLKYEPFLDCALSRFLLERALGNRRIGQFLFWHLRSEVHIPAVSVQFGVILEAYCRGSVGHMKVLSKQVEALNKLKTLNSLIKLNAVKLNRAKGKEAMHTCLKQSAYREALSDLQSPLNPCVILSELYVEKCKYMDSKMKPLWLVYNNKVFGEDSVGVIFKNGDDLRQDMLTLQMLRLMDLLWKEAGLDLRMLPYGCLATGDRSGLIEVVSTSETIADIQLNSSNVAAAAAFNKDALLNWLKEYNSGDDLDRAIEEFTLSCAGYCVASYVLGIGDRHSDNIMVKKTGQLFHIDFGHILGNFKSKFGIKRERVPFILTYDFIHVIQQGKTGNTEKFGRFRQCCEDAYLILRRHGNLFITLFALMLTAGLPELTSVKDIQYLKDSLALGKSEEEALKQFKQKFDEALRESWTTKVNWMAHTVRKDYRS

[12] = target: Phosphatidylinositol 4,5-bisphosphate 3-kinase catalytic subunit gamma isoform (Homo sapiens, UniProt P48736); experiment: Inhibition of PI3Kgamma (unknown origin)
Phosphatidylinositol 4,5-bisphosphate 3-kinase catalytic subunit gamma isoform, sequence (P48736 whole entry, canonical isoform): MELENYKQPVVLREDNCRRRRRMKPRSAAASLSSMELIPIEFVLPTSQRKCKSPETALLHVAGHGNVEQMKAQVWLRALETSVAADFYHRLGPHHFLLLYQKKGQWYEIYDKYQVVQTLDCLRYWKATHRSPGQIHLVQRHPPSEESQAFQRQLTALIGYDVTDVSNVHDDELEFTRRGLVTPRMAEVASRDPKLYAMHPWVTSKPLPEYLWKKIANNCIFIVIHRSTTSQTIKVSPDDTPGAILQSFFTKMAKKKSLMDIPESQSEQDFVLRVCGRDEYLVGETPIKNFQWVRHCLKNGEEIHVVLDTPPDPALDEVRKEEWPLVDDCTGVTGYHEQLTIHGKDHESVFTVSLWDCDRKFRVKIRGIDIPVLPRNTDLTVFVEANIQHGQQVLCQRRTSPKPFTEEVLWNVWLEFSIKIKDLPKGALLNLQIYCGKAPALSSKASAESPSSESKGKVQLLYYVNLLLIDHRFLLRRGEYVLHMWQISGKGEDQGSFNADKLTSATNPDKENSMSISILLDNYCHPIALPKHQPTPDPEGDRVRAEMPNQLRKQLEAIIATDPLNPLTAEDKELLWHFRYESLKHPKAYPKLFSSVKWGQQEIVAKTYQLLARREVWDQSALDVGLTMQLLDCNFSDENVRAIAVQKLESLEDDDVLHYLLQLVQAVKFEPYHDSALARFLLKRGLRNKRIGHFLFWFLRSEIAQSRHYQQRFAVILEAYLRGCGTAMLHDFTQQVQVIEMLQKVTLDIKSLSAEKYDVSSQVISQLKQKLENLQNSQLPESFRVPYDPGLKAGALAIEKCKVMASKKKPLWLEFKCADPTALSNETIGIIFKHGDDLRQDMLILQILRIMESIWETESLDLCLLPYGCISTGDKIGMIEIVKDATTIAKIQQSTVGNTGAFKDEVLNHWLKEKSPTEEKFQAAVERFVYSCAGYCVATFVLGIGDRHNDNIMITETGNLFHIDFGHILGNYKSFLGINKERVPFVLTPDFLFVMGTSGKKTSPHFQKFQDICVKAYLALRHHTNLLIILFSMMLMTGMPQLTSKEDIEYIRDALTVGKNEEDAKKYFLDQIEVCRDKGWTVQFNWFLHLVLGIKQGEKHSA

Homo sapiens [13] = organism: Homo sapiens; experiment: Selectivity ratio of IC50 for PI3Kdelta (unknown origin) to recombinant human VPS34
Homo sapiens [14] = organism: Homo sapiens; experiment: Selectivity ratio of IC50 for TAK1 (unknown origin) to recombinant human VPS34
Homo sapiens [15] = organism: Homo sapiens; experiment: Selectivity ratio of IC50 for PI3Kalpha (unknown origin) to recombinant human VPS34
Homo sapiens [16] = organism: Homo sapiens; experiment: Selectivity ratio of IC50 for PI3Kbeta (unknown origin) to recombinant human VPS34
Homo sapiens [17] = organism: Homo sapiens; experiment: Selectivity ratio of IC50 for PI3Kgamma (unknown origin) to recombinant human VPS34
[18] = target: T1, Phosphatidylinositol 3-kinase catalytic subunit type 3; experiment: Inhibition of VPS34 in human DLD1 cells assessed as increase in LC3-1 protein expression at 1 to 10 uM incubated for 24 hrs by Western blot analysis; type: cell-based; details: DLD-1
[19] = target: T1, Phosphatidylinositol 3-kinase catalytic subunit type 3; experiment: Inhibition of VPS34 in human DLD1 cells assessed as increase in LC3-2 protein expression at 1 to 10 uM incubated for 24 hrs by Western blot analysis; type: cell-based; details: DLD-1
[20] = Systemic clearance in C57BL/6 mouse at 10 mg/kg, po; type: ADME, organism-based; details: in vivo
How it was run: (§1)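 Pharmacokinetics in C57BL/6 mice after a single dose, either intravenous at 2 mg/kg or oral at 10 mg/kg. Mean parameters reported: AUCinf, CL, Vdss, t1/2, Tmax, Cmax and F. Clearance was also expressed as a percentage of hepatic blood flow.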

Mus musculus [21] = experiment: Systemic clearance in C57BL/6 mouse at 10 mg/kg, po relative to hepatic blood flow; type: ADME, organism-based, Liver; details: in vivo; how it was run: as §1
[22] = AUC (0 to infinity) in C57BL/6 mouse at 2 mg/kg, iv; type: ADME, organism-based; parameters: dose 2 mg/kg, route intravenous, time infinity; details: in vivo; how it was run: as §1
[23] = AUC (0 to infinity) in C57BL/6 mouse at 10 mg/kg, po; type: ADME, organism-based; parameters: dose 10 mg/kg, route oral, time infinity; details: in vivo; how it was run: as §1
[24] = Clearance in C57BL/6 mouse at 2 mg/kg, iv; type: ADME, organism-based; details: in vivo; how it was run: as §1
[25] = Volume of distribution at steady state in C57BL/6 mouse at 2 mg/kg, iv; type: ADME, organism-based; details: in vivo, read-out: Vdss; how it was run: as §1
[26] = Half life in C57BL/6 mouse at 2 mg/kg, iv; type: ADME, organism-based; details: in vivo; how it was run: as §1
[27] = Tmax in C57BL/6 mouse at 10 mg/kg, po; type: ADME, organism-based; details: in vivo; how it was run: as §1
[28] = Cmax in C57BL/6 mouse at 10 mg/kg, po; type: ADME, organism-based; parameters: dose 10 mg/kg, route oral; details: in vivo; how it was run: as §1
[29] = Oral bioavailability in C57BL/6 mouse at 10 mg/kg; type: ADME, organism-based; details: in vivo; how it was run: as §1
Mus musculus [30] = experiment: Inhibition of autophagy in athymic nude mouse xenografted with human RKO cells assessed as accumulation of LC3-2 protein at 50 mg/kg, po bid for 7 days by SDS-PAGE analysis; type: functional, organism-based; details: TDE = time-dependent effect
How it was run: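 Nude mice bearing RKO colon cancer tumors were dosed orally at 50 mg/kg twice daily (BID) for 7 days. LC3-II in tumor samples was followed over time by immunoblot, one lane per individual mouse.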

RKO = experiment: Antitumor activity against human RKO cells xenografted in athymic nude mouse assessed as reduction in tumor volume at 50 mg/kg, po bid for 7 days; type: functional, organism-based
[31] = target: Phosphatidylinositol 4-kinase beta (Homo sapiens, UniProt Q9UBF8); experiment: Inhibition of PI4Kbeta (unknown origin)
Phosphatidylinositol 4-kinase beta, sequence (Q9UBF8 whole entry): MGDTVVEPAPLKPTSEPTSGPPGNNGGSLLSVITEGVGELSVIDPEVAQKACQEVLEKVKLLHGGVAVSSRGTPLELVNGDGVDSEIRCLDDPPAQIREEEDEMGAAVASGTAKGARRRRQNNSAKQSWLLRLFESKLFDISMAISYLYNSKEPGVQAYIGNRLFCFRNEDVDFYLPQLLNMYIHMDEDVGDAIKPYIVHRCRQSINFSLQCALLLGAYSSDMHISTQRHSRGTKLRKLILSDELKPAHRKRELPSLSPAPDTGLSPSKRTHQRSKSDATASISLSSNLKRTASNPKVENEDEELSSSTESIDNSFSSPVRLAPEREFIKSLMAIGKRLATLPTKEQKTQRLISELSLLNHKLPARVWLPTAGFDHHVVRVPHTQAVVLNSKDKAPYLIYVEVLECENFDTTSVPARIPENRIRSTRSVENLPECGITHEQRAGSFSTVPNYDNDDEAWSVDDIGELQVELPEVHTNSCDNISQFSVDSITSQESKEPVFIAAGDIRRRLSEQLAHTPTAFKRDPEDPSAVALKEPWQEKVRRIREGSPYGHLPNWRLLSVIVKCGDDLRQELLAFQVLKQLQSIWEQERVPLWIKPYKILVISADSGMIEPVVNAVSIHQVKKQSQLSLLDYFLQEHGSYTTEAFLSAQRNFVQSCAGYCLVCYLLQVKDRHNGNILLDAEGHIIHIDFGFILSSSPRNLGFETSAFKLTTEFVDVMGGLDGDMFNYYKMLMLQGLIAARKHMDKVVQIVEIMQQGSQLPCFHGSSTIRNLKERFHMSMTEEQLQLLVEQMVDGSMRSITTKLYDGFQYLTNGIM

CLint scaled [1]: 72.8 mL/min/kg
inhibition [2]: Active
inhibition [3]: Active
inhibition [4]: Active
inhibition [5]: Active
inhibition [6]: Active
Compound: Nc1ncc(-c2ccnc(Nc3ccncc3)n2)c(CC2CC2)n1

CLint scaled [1]: 67 mL/min/kg
IC50 [7]: 500 nM
Compound: CC(C)(C)CNc1ncc(-c2ccnc(Nc3ccncc3)n2)c(CC2CC2)n1

IC50 [8]: 410 nM
Compound: CNc1ncc(-c2ccnc(N[C@H]3CC[C@H](N)CC3)n2)c(CC2CC2)n1

IC50 [8]: 130 nM
Compound: CNc1ncc(-c2ccnc(Nc3cnc4ccccc4c3)n2)c(CC2CC2)n1

CLint scaled [1]: 85.5 mL/min/kg
IC50 [7]: 740 nM
Compound: CC(C)(C)Nc1ncc(-c2ccnc(Nc3ccncc3)n2)c(CC2CC2)n1

CLint scaled [1]: 69.9 mL/min/kg
IC50 [8]: 210 nM
IC50 [9]: 330 nM
IC50 [7]: > 9100 nM
Compound: c1cc(Nc2nccc(-c3cncnc3CC3CC3)n2)ccn1

IC50 [8]: 290 nM
Compound: CNc1ncc(-c2ccnc(Nc3ccccc3)n2)c(CC2CC2)n1

CLint scaled [1]: 74.8 mL/min/kg
IC50 [7]: 3700 nM
Compound: c1ccc(CNc2ncc(-c3ccnc(Nc4ccncc4)n3)c(CC3CC3)n2)cc1

CLint scaled [1]: 86.7 mL/min/kg
IC50 [9]: 14 nM
IC50 [10]: 6800 nM
IC50 [11]: > 9100 nM
IC50 [12]: 1900 nM
IC50 [7]: 2900 nM
Compound: CNc1ncc(-c2ccnc(Nc3ccncc3)n2)c(CC2CC2)n1

CLint scaled [1]: 84.7 mL/min/kg
IC50 [7]: 8500 nM
Compound: COc1ncc(-c2ccnc(Nc3ccncc3)n2)c(CC2CC2)n1

IC50 [8]: 6300 nM
Compound: CNc1ncc(-c2ccnc(NCCCO)n2)c(CC2CC2)n1

CLint scaled [1]: 65.8 mL/min/kg
IC50 [8]: 240 nM
IC50 [9]: 270 nM
IC50 [7]: 4200 nM
Compound: c1cc(Nc2nccc(-c3cnc(NC4CCOCC4)nc3CC3CC3)n2)ccn1

CLint scaled [1]: 63.2 mL/min/kg
IC50 [9]: 25 nM
IC50 [7]: 820 nM
Ratio IC50 (Homo sapiens [13]): 40
Ratio IC50 (Homo sapiens [14]): 10
Ratio IC50 (Homo sapiens [15]): > 100
Ratio IC50 (Homo sapiens [16]): > 100
Ratio IC50 (Homo sapiens [17]): > 100
inhibition [2]: Active
inhibition [3]: Active
inhibition [4]: Active
inhibition [5]: Active
inhibition [6]: Active
inhibition [18]: Active
inhibition [19]: Active
CL/F [20]: 30 mL/min/kg
CL (Mus musculus [21]): 33%
AUC(0-inf) [22]: 2.85 µM·h
AUC(0-inf) [23]: 6.73 µM·h
clearance [24]: 30 mL/min/kg
Vd [25]: 1.5 L/kg
half-life [26]: 72 min
Tmax [27]: 42 min
Cmax [28]: 2990 nM
bioavailability [29]: 47%
Compound: CC(C)(O)CNc1ncc(-c2ccnc(Nc3ccncc3)n2)c(CC2CC2)n1
inhibition (Mus musculus [30]): tde
Activity (RKO): inactive

IC50 [8]: 3400 nM
Compound: CNc1ncc(-c2ccnc(NC3CCCCC3)n2)c(CC2CC2)n1

CLint scaled [1]: 82.6 mL/min/kg
IC50 [31]: 3800 nM
IC50 [10]: 6200 nM
IC50 [11]: > 9100 nM
IC50 [12]: 8500 nM
IC50 [7]: 7000 nM
Compound: CNc1ncc(-c2ccnc(N[C@H]3CC[C@H](O)CC3)n2)c(CC2CC2)n1
